Results published in ChEMBL document CHEMBL1649372, “Discovery of highly potent agents against influenza A virus” (Eur J Med Chem, 2011).
Active and inactive are the calls of the source. The calls are words filed in the database; no cut-off is given here.

Experiments:
Influenza A virus [1] = assay: Antiviral activity against amantadine-sensitive Influenza A virus A/Hong Kong/8/68 (H3N2) infected in MDCK cells assessed as host cell survival after 72 hrs by CCK8 method; assay type: functional, organism-based
In short: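 Compounds added with TPCK and 0.3% BSA and preincubated 30 min at 37 °C. Cells then infected with about 0.01 MOI A/Hong Kong/8/68 (H3N2) and incubated 72 h at 37 °C in 5% CO2. CCK-8 reagent then added to read host cell survival.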

Influenza A virus [2] = assay: Ratio of compound IC50 to amantadine IC50 for Influenza A virus A/Hong Kong/8/68 (H3N2); assay type: functional
Influenza A virus [3] = assay: Antiviral activity against amantadine-sensitive Influenza A virus A/Hong Kong/8/68 (H3N2) infected in MDCK cells at 0.01 to 10 uM after 2 to 3 days by crystal violet staining by plaque reduction assay; assay type: functional, organism-based
In short: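 MDCK monolayer infected with 0.01 MOI A/Hong Kong/8/68 for 1 h at 37 °C. Inoculum removed and cells washed twice with PBS, then overlaid with 1% agar DMEM containing test agent. Plaque formation scored.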

| Compound | IC50 (Influenza A virus [1]) [µM] | Ratio IC50 (Influenza A virus [2]) | Activity (Influenza A virus [3]) |
| --- | --- | --- | --- |
| C[C@@H]1[C@H]2C[C@@H](C[C@H]1NCc1ccc(O)cc1)C2(C)C | > 200 | – | – |
| C[C@@H]1[C@H]2C[C@@H](C[C@H]1NCc1ccc(F)cc1)C2(C)C | > 200 | – | – |
| C[C@@H]1[C@H]2C[C@@H](C[C@H]1/N=C/c1ccccc1O)C2(C)C | 20.3 | – | – |
| CCN[C@@H]1C[C@@H]2C[C@H]([C@H]1C)C2(C)C | > 200 | – | – |
| C[C@@H]1[C@H]2C[C@@H](C[C@H]1/N=C/c1ccc(F)cc1)C2(C)C | 16.3 | – | – |
| CC(C)N[C@@H]1C[C@@H]2C[C@H]([C@H]1C)C2(C)C | > 200 | – | – |
| C[C@@H]1[C@H]2C[C@@H](C[C@H]1NCC1CC1)C2(C)C | 28.5 | – | – |
| C[C@@H]1[C@H]2C[C@@H](C[C@H]1NC1CCCCC1)C2(C)C | 43.7 | – | – |
| C[C@@H]1[C@H]2C[C@@H](C[C@H]1/N=C/c1ccc(N(C)C)cc1)C2(C)C | 38.4 | – | – |
| CN[C@@H]1C[C@@H]2C[C@H]([C@H]1C)C2(C)C | 23.5 | – | – |
| Cc1ccc(/C=N/[C@@H]2C[C@@H]3C[C@H]([C@H]2C)C3(C)C)cc1 | 13.9 | – | – |
| C[C@@H]1[C@H]2C[C@@H](C[C@H]1/N=C/c1ccccc1)C2(C)C | 7.78 | – | – |
| C[C@@H]1[C@H]2C[C@@H](C[C@H]1/N=C/c1cccc(O)c1)C2(C)C | 5.99 | – | – |
| C[C@@H]1[C@H]2C[C@@H](C[C@H]1/N=C/c1ccc(O)cc1)C2(C)C | 0.088 | 240 | Active |
| NC12CC3CC(CC(C3)C1)C2 [AMANTADINE] | 21.1 | – | – |
